CHO-K1 Ca PAM: M1 PAM counterscreen hit in parental CHO-K1 cells; activation, % at 3 µM; ATP EC20, Fluo-8 calcium fluorescence; 0% at ATP EC20, 100% at ATP max; actives 0.02% (n = 360,000); AID 602247;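 active = activation above the run cutoff, the mean activation of all test compounds plus 3 SD, cut at about 40% in these data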;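 also: peak over basal fluorescence ratio in a 140 s read after ATP addition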
OX1R antag-1: blocks the human orexin 1 receptor. O43613. actives 0.43% (n = 330,000). inhibition, % at 5 µM. CHO/OX1R cells, Fluo-8 calcium fluorescence, orexin A;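 active = inhibition above its plate's threshold, mean inhibition of all tested compounds on the plate plus 3 SD, cut at about 37% in these data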;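 also: 0% = orexin A challenge wells and 100% = SB-334867-A antagonist wells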
Target sequence (O43613 whole entry, looked up): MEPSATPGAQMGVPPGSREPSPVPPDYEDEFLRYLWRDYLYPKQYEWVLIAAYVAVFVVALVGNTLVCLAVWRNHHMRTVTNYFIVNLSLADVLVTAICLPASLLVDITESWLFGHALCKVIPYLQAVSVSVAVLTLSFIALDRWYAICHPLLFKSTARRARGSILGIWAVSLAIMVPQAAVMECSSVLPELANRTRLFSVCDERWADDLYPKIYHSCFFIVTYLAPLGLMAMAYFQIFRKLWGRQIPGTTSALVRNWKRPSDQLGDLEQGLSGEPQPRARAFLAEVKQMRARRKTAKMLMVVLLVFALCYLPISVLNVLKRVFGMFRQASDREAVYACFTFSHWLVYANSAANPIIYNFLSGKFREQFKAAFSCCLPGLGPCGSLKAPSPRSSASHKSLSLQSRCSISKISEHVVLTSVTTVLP
CHO-K1 Ca antag: counter-screen for M1 antagonists: effect in parental CHO-K1 cells. ATP-induced calcium, Fluo-8 fluorescence. inhibition, % at 3 µM. actives 0.6% (n = 360,000). AID 602250;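 active = inhibition above a per-plate cutoff, the plate's mean sample inhibition plus 3 SD, cut at about 24% in these data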;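 also: 0% = DMSO plus EC80 ATP and 100% = DMSO alone without ATP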
M1 ag parental: M1 agonist counterscreen hit in parental CHO-K1 cells | AID 602248 | Fluo-8 calcium fluorescence; scaled to maximal ATP response, vehicle zero | activation, % at 3 µM | actives 0.48% (n = 360,000); in the data active = activation above about 15%;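 also: untransfected CHO-K1 host cells lacking M1 receptor as counterscreen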
OX1R antag-2: OX1R (human) antagonism. actives 1.8% (n = 330,000). O43613. OX1R-expressing cells, FRET antagonist read-out. AID 485270. inhibition, % at 6.6 µM; in the data active = inhibition mostly above about 38%, no sharp cut-off; inactive = mostly below about 40%;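 also: 0% = agonist challenge alone and 100% = reference antagonist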
CHO parental Ca: counter-screen for OX1R antagonists: effect in parental CHO cells; parental CHO-K1, ATP-induced calcium, Fluo-8 fluorescence; actives 0.63% (n = 330,000); inhibition, % at 5.6 µM;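 active = inhibition above that plate's mean sample inhibition plus 3 SD, cut at about 26% in these data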;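 also: 0% = ATP-challenged DMSO wells and 100% = DMSO wells without ATP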
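Measured by: calcium-sensitive Fluo-8 fluorescence / Test system: CHO parental line / Controls: ATP-challenged DMSO wells low, unchallenged DMSO wells high / Measure: % inhibition / Compound: single nominal dose of 5.6 µM per compound / Replicates: single well per compound, no replicates / Reagent: ATP as calcium-mobilizing challenge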
The depositor's hits bear a star. Shown are actives, neighbours in structure and some others; about 2.9% of the full set was active somewhere.

COc1cc(OC)c(OC)cc1CNCCSc1nnnn1C was read as CHO-K1 Ca PAM 11, OX1R antag-1 -19, CHO-K1 Ca antag 1, M1 ag parental 19*, OX1R antag-2 10 and CHO parental Ca -13.
N/C(=N\OC(=O)c1cccc(Cn2cc(C(F)(F)F)ccc2=O)c1)c1ccccc1 was read as CHO-K1 Ca PAM 10, OX1R antag-1 48*, CHO-K1 Ca antag 13, M1 ag parental 9, OX1R antag-2 4 and CHO parental Ca 46*.
Screening COc1ccccc1C(O)(c1ccccc1)c1ccccc1OC returned CHO-K1 Ca PAM 5, CHO-K1 Ca antag -10 and M1 ag parental -1.
`NC(=O)c1nnn(-c2ccc([N+](=O)[O-])cc2)c1-c1ccccc1` gave CHO-K1 Ca PAM -10, OX1R antag-1 -13, CHO-K1 Ca antag 5, M1 ag parental 0, OX1R antag-2 44* and CHO parental Ca -2.
For O=C(CCNC(=O)c1ccc([N+](=O)[O-])cc1)Nc1ccc(S(=O)(=O)N2CCOCC2)cc1 the results were CHO-K1 Ca PAM 6, OX1R antag-1 -10, CHO-K1 Ca antag -2, M1 ag parental 3, OX1R antag-2 14 and CHO parental Ca -3.
Screening O=C(CCc1nnc2ccc(NCc3ccco3)nn12)Nc1cccc(F)c1 returned CHO-K1 Ca PAM -21, OX1R antag-1 -9, CHO-K1 Ca antag 1, M1 ag parental 0, OX1R antag-2 8 and CHO parental Ca -8.
For O=C(O)c1ccc(Nc2cccc(F)c2)c([N+](=O)[O-])c1 the results were CHO-K1 Ca PAM 13, OX1R antag-1 -4, CHO-K1 Ca antag 2, M1 ag parental 0, OX1R antag-2 26 and CHO parental Ca -5.
`CCCc1cc(=O)oc2cc(C)cc(OCC(=O)Nc3ccc(CN4CCOCC4)cc3)c12` gave CHO-K1 Ca PAM 10, OX1R antag-1 -13, CHO-K1 Ca antag -10, M1 ag parental 4, OX1R antag-2 5 and CHO parental Ca -21.
Screening N#CC(=C=[N-])c1nc2ccccc2nc1-[n+]1cccc(NC(=O)c2ccccc2)c1 returned CHO-K1 Ca PAM 4, OX1R antag-1 -10, CHO-K1 Ca antag -3, M1 ag parental 0, OX1R antag-2 26 and CHO parental Ca -6.
N#C/C(=C\c1cc2c(cc1Br)OCO2)c1ccc(C(=O)O)cc1 was read as CHO-K1 Ca PAM 16, OX1R antag-1 -12, CHO-K1 Ca antag -3, M1 ag parental 0, OX1R antag-2 16 and CHO parental Ca 100*.
CCOc1ccccc1C(=O)Nc1cc(C(=O)NCC(C)C)ccc1Cl was read as OX1R antag-1 -16, OX1R antag-2 48* and CHO parental Ca -2.
COC(=O)[C@]1(C)N[C@H](CN(C)C(=O)c2ccccc2)[C@@H]2C(=O)N(Cc3ccccc3)C(=O)[C@@H]21 was read as CHO-K1 Ca PAM 21, OX1R antag-1 -8, CHO-K1 Ca antag -17, M1 ag parental 1, OX1R antag-2 1 and CHO parental Ca -9.
For O=c1c2cc(Br)ccc2nc2n1CCCCC2 the results were CHO-K1 Ca PAM -24, OX1R antag-1 -21, CHO-K1 Ca antag -4, M1 ag parental 0, OX1R antag-2 17 and CHO parental Ca -16.
For COc1ccc(CNS(=O)(=O)CCNC(=O)c2ccc3c(c2)OCO3)cc1 the results were CHO-K1 Ca PAM -19, OX1R antag-1 8, CHO-K1 Ca antag 24*, M1 ag parental -1, OX1R antag-2 2 and CHO parental Ca -3.
`O=C(NCCc1cn2ccccc2n1)c1cc(COc2ccc3ncccc3c2)on1` gave CHO-K1 Ca PAM -11, OX1R antag-1 47*, CHO-K1 Ca antag 33*, M1 ag parental 19*, OX1R antag-2 65* and CHO parental Ca 47*.
c1ccc(-c2nnnn2-c2ccccc2)cc1 was read as CHO-K1 Ca PAM 10, CHO-K1 Ca antag -7 and M1 ag parental 1.
For COC(=O)c1c(C)oc2ccc(N(C(=O)c3ccncc3)S(=O)(=O)c3ccc(C)cc3C)cc12 the results were CHO-K1 Ca PAM -5, OX1R antag-1 35, CHO-K1 Ca antag 21, M1 ag parental 14, OX1R antag-2 23 and CHO parental Ca 38*.
O=C(COc1cc2oc(=O)c3c(c2cc1Cl)CCC3)N1C[C@H]2C[C@@H](C1)c1cccc(=O)n1C2 was read as CHO-K1 Ca PAM -3, OX1R antag-1 -25, CHO-K1 Ca antag 5, M1 ag parental 0, OX1R antag-2 20 and CHO parental Ca -16.
Screening CN(C)C(=O)COn1c(SCC(=O)N(C)C)nc2ccccc2c1=O returned CHO-K1 Ca PAM 12, OX1R antag-1 5, CHO-K1 Ca antag 3, M1 ag parental 0, OX1R antag-2 6 and CHO parental Ca -5.
For COc1ccc(OC)c2sc(N(CCCN(C)C)C(=O)c3ccc(S(=O)(=O)N4CCc5ccccc5C4)cc3)nc12 the results were OX1R antag-1 -13, OX1R antag-2 22 and CHO parental Ca 16.
Cc1ccc(OCc2csc(N)n2)cc1 was read as CHO-K1 Ca PAM 4, OX1R antag-1 -4, CHO-K1 Ca antag -11, M1 ag parental -1, OX1R antag-2 15 and CHO parental Ca -10.
O=C(NNC(=O)C1CC1)c1cc2cc3ccccc3nc2s1 was read as CHO-K1 Ca PAM -7, OX1R antag-1 -17, CHO-K1 Ca antag 10, M1 ag parental 0, OX1R antag-2 54* and CHO parental Ca 5.
COc1cc2c(cc1OC)CN(C(=O)c1cc(COc3ccccc3SC)on1)CC2 was read as CHO-K1 Ca PAM -7, CHO-K1 Ca antag -6 and M1 ag parental 2.
For COCCCn1[nH]c2c3c(ccc2c1=O)C(=O)c1ccccc1C3=O the results were CHO-K1 Ca PAM 18, OX1R antag-1 -10, CHO-K1 Ca antag -5, M1 ag parental 0, OX1R antag-2 75* and CHO parental Ca -13.
`COC(=O)C=C1CCC2C3CCC4=CC(=O)CCC4(C)C3C(=O)CC12C` (centres undefined) gave CHO-K1 Ca PAM 3, CHO-K1 Ca antag 2 and M1 ag parental 8.
For O=C(Nc1ccccc1C(=O)OCC(=O)N1CCc2ccccc2C1)c1ccco1 the results were CHO-K1 Ca PAM 18, OX1R antag-1 27, CHO-K1 Ca antag -5, M1 ag parental 2, OX1R antag-2 80* and CHO parental Ca -25.
`O=C1OC2(c3ccccc31)c1cc(I)c(O)c(I)c1Oc1c2cc(I)c(O)c1I` gave OX1R antag-1 106*, OX1R antag-2 91* and CHO parental Ca 94*.
For Cc1c(C(=O)N2CCN(c3ncccn3)CC2)oc2c(Cl)cccc12 the results were CHO-K1 Ca PAM 10, OX1R antag-1 -31, CHO-K1 Ca antag 3, M1 ag parental 0, OX1R antag-2 15 and CHO parental Ca -34.

Source: PubChem (The Scripps Research Institute Molecular Screening Center)
